# System: U2OS
# Test: Multiplex assay against U2OS
# Format: toxicity, cell-based
# Conditions: human
# Summary of the method: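 Live cells were stained at seeding with Hoechst33342, BioTracker Green Microtubule Cytoskeleton Dye, MitoTracker Red and Annexin V Alexa Fluor 680, then imaged on a CQ1 microscope at 37°C and 5% CO2 after compound addition. CellPathfinder machine-learning gating split cells into Hoechst high-intensity objects or normal cells. Normal cells were split into healthy, pyknosed or fragmented nuclei, and pyknosed cells into mitotic or apoptotic. Tubulin, mitochondrial-mass and membrane-permeability phenotypes are per cents of healthy-nucleus cells.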
# [1] = 12 h, 1 µM, compound concentration 1 uM, replicate 1
# [2] = 12 h, 1 µM, compound concentration 1 uM, replicate 2
# [3] = 12 h, 10 µM, compound concentration 10 uM, replicate 1
# [4] = 12 h, 10 µM, compound concentration 10 uM, replicate 2
# [5] = 24 h, 1 µM, compound concentration 1 uM, replicate 1
# [6] = 24 h, 1 µM, compound concentration 1 uM, replicate 2
# [7] = 24 h, 10 µM, compound concentration 10 uM, replicate 1
# [8] = 24 h, 10 µM, compound concentration 10 uM, replicate 2
# [9] = 48 h, 1 µM, compound concentration 1 uM, replicate 1
# [10] = 48 h, 1 µM, compound concentration 1 uM, replicate 2
# [11] = 48 h, 10 µM, compound concentration 10 uM, replicate 1
# [12] = 48 h, 10 µM, compound concentration 10 uM, replicate 2
smiles,measurement,setting,value
Cc1ccc(OCC(O)C(C)NC(C)C)c2c1CCC2.Cl (stereo unspecified),Population Apoptotic (%),[1],63%
same,Population Fragmented Nuclei (%),[1],19%
same,Population Healthy Nuclei (%),[1],66%
same,Population Hoechst High Intensity Objects (%),[1],2%
same,Population Membrane Permeable-Phenotype (%),[1],8%
same,Population Mitochondria Different-Phenotype (%),[1],3%
same,Population Mitotic Cells (%),[1],36%
same,Population Normal (%),[1],97%
same,Population Pyknosed Nuclei (%),[1],13%
same,Population Tubulin-Different-Phenotype (%),[1],4%
same,Total Cell Count,[1],222
same,Population Apoptotic (%),[2],90%
same,Population Fragmented Nuclei (%),[2],11%
same,Population Healthy Nuclei (%),[2],79%
same,Population Hoechst High Intensity Objects (%),[2],1%
same,Population Membrane Permeable-Phenotype (%),[2],7%
same,Population Mitochondria Different-Phenotype (%),[2],2%
same,Population Mitotic Cells (%),[2],9%
same,Population Normal (%),[2],98%
same,Population Pyknosed Nuclei (%),[2],8%
same,Population Tubulin-Different-Phenotype (%),[2],2%
same,Total Cell Count,[2],129
same,Population Apoptotic (%),[3],61%
same,Population Fragmented Nuclei (%),[3],30%
same,Population Healthy Nuclei (%),[3],52%
same,Population Hoechst High Intensity Objects (%),[3],5%
same,Population Membrane Permeable-Phenotype (%),[3],14%
same,Population Mitochondria Different-Phenotype (%),[3],17%
same,Population Mitotic Cells (%),[3],38%
same,Population Normal (%),[3],94%
same,Population Pyknosed Nuclei (%),[3],16%
same,Population Tubulin-Different-Phenotype (%),[3],8%
same,Total Cell Count,[3],215
same,Population Apoptotic (%),[4],80%
same,Population Fragmented Nuclei (%),[4],11%
same,Population Healthy Nuclei (%),[4],81%
same,Population Hoechst High Intensity Objects (%),[4],0%
same,Population Membrane Permeable-Phenotype (%),[4],9%
same,Population Mitochondria Different-Phenotype (%),[4],22%
same,Population Mitotic Cells (%),[4],20%
same,Population Normal (%),[4],99%
same,Population Pyknosed Nuclei (%),[4],7%
same,Population Tubulin-Different-Phenotype (%),[4],9%
same,Total Cell Count,[4],137
same,Population Apoptotic (%),[5],88%
same,Population Fragmented Nuclei (%),[5],14%
same,Population Healthy Nuclei (%),[5],75%
same,Population Hoechst High Intensity Objects (%),[5],0%
same,Population Membrane Permeable-Phenotype (%),[5],5%
same,Population Mitochondria Different-Phenotype (%),[5],3%
same,Population Mitotic Cells (%),[5],11%
same,Population Normal (%),[5],100%
same,Population Pyknosed Nuclei (%),[5],10%
same,Population Tubulin-Different-Phenotype (%),[5],4%
same,Total Cell Count,[5],255
same,Population Apoptotic (%),[6],93%
same,Population Fragmented Nuclei (%),[6],15%
same,Population Healthy Nuclei (%),[6],73%
same,Population Hoechst High Intensity Objects (%),[6],1%
same,Population Membrane Permeable-Phenotype (%),[6],3%
same,Population Mitochondria Different-Phenotype (%),[6],5%
same,Population Mitotic Cells (%),[6],6%
same,Population Normal (%),[6],98%
same,Population Tubulin-Different-Phenotype (%),[6],0%
same,Total Cell Count,[6],155
same,Population Apoptotic (%),[7],82%
same,Population Fragmented Nuclei (%),[7],26%
same,Population Healthy Nuclei (%),[7],56%
same,Population Hoechst High Intensity Objects (%),[7],3%
same,Population Membrane Permeable-Phenotype (%),[7],10%
same,Population Mitochondria Different-Phenotype (%),[7],17%
same,Population Mitotic Cells (%),[7],17%
same,Population Normal (%),[7],96%
same,Population Pyknosed Nuclei (%),[7],17%
same,Population Tubulin-Different-Phenotype (%),[7],4%
same,Total Cell Count,[7],230
same,Population Apoptotic (%),[8],92%
same,Population Fragmented Nuclei (%),[8],14%
same,Population Healthy Nuclei (%),[8],77%
same,Population Hoechst High Intensity Objects (%),[8],2%
same,Population Membrane Permeable-Phenotype (%),[8],12%
same,Population Mitochondria Different-Phenotype (%),[8],11%
same,Population Mitotic Cells (%),[8],7%
same,Population Normal (%),[8],97%
same,Population Pyknosed Nuclei (%),[8],8%
same,Population Tubulin-Different-Phenotype (%),[8],6%
same,Total Cell Count,[8],172
same,Population Apoptotic (%),[9],88%
same,Population Fragmented Nuclei (%),[9],14%
same,Population Healthy Nuclei (%),[9],73%
same,Population Hoechst High Intensity Objects (%),[9],0%
same,Population Membrane Permeable-Phenotype (%),[9],6%
same,Population Mitochondria Different-Phenotype (%),[9],4%
same,Population Mitotic Cells (%),[9],11%
same,Population Normal (%),[9],99%
same,Population Pyknosed Nuclei (%),[9],12%
same,Population Tubulin-Different-Phenotype (%),[9],3%
same,Total Cell Count,[9],377
same,Population Apoptotic (%),[10],80%
same,Population Fragmented Nuclei (%),[10],20%
same,Population Healthy Nuclei (%),[10],69%
same,Population Hoechst High Intensity Objects (%),[10],2%
same,Population Membrane Permeable-Phenotype (%),[10],5%
same,Population Mitochondria Different-Phenotype (%),[10],3%
same,Population Mitotic Cells (%),[10],20%
same,Population Normal (%),[10],97%
same,Population Pyknosed Nuclei (%),[10],10%
same,Population Tubulin-Different-Phenotype (%),[10],2%
same,Total Cell Count,[10],202
same,Population Apoptotic (%),[11],82%
same,Population Fragmented Nuclei (%),[11],23%
same,Population Healthy Nuclei (%),[11],63%
same,Population Hoechst High Intensity Objects (%),[11],4%
same,Population Membrane Permeable-Phenotype (%),[11],12%
same,Population Mitochondria Different-Phenotype (%),[11],12%
same,Population Mitotic Cells (%),[11],17%
same,Population Normal (%),[11],95%
same,Population Pyknosed Nuclei (%),[11],13%
same,Population Tubulin-Different-Phenotype (%),[11],6%
same,Total Cell Count,[11],306
same,Population Apoptotic (%),[12],77%
same,Population Fragmented Nuclei (%),[12],15%
same,Population Healthy Nuclei (%),[12],73%
same,Population Hoechst High Intensity Objects (%),[12],0%
same,Population Membrane Permeable-Phenotype (%),[12],7%
same,Population Mitochondria Different-Phenotype (%),[12],4%
same,Population Mitotic Cells (%),[12],22%
same,Population Normal (%),[12],99%
same,Population Pyknosed Nuclei (%),[12],11%
same,Population Tubulin-Different-Phenotype (%),[12],3%
same,Total Cell Count,[12],246

# — ChEMBL document CHEMBL5058577, “EUbOPEN Chemogenomics Library 2 (Multiplex)” (2022)
